Test results from ChEMBL document CHEMBL1144701, “Synthesis and anti-HIV1 biological activity of novel 5''-ATSAO compounds” (Bioorg Med Chem, 2008).

What was measured:
[1] = test system: Human immunodeficiency virus 2; assay: Antiviral activity against HIV2 ROD in CEM cells assessed as inhibition of virus-induced cytopathogenicity after 4 days; assay type: functional, organism-based; conditions: Human immunodeficiency virus 2, ROD, CCRF-CEM, 96 h
How it was run: (§1)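 CEM cells at 4 × 10⁵/mL infected with about 100 CCID₅₀ per mL of cell suspension (HIV-1 IIIB or HIV-2 ROD). Infected suspension mixed 1:1 with serial compound dilutions. Giant cell formation scored microscopically after 4 days. EC₅₀ is the concentration inhibiting virus-induced cytopathicity by 50%.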

[2] = Cytotoxicity against mock-infected human CEM cells assessed as reduction of cell viability after 4 days; assay type: cell-based; conditions: mock-infected CEM (CCRF-CEM) cells
How it was run: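 Mock-infected CEM cells, plated as in the parallel infection assay at 4 × 10⁵/mL, mixed 1:1 with serial compound dilutions. CC₅₀ is the concentration reducing the number of viable cells by 50%.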

[3] = test system: Human immunodeficiency virus 1; assay: Antiviral activity against HIV1 3B in CEM cells assessed as inhibition of virus-induced cytopathogenicity after 4 days; assay type: functional, organism-based; conditions: Human immunodeficiency virus 1, 3B, CCRF-CEM, 96 h; how it was run: as §1
[4] = test system: Human immunodeficiency virus 1; assay: Antiviral activity against HIV1 in MT4 cells; assay type: functional, organism-based; conditions: Human immunodeficiency virus 1, MT4

Row | Compound | EC50 [1] [µM] | CC50 at 96 h [2] [µM] | EC50 [3] [µM] | EC50 [4] [µM]
1 | Cc1cn([C@@H]2O[C@H](CO[Si](C)(C)C(C)(C)C)[C@@]3(NS(=O)(=O)C(c4ccccc4)=C3N)[C@H]2O[Si](C)(C)C(C)(C)C)c(=O)n(C(=O)OC(C)(C)C)c1=O | 30 | ≥ 10 | > 50 | 
2 | Cc1cn([C@@H]2O[C@H](CO[Si](C)(C)C(C)(C)C)[C@@]3(NS(=O)(=O)C(c4ccccc4)=C3N)[C@H]2O[Si](C)(C)C(C)(C)C)c(=O)[nH]c1=O | ≥ 2 | ≥ 10 | ≥ 2 | 
3 | Cc1cn([C@@H]2O[C@H](CO[Si](C)(C)C(C)(C)C)[C@@]3(NS(=O)(=O)C=C3N)[C@H]2O[Si](C)(C)C(C)(C)C)c(=O)[nH]c1=O | > 100 | 19.1 | 0.33 | 0.13
4 | Cc1cn([C@@H]2O[C@H](CO[Si](C)(C)C(C)(C)C)[C@@]3(OS(=O)(=O)C=C3N)[C@H]2O[Si](C)(C)C(C)(C)C)c(=O)[nH]c1=O | > 4 | 16 |  | 
5 | Cc1cn([C@@H]2O[C@H](CO[Si](C)(C)C(C)(C)C)[C@]3(C(N)=C(c4ccccc4)S(=O)(=O)N3C)[C@H]2O[Si](C)(C)C(C)(C)C)c(=O)n(C)c1=O | > 2 | 10.9 | > 2 | 
6 | Cc1cn([C@@H]2O[C@H](CO[Si](C)(C)C(C)(C)C)[C@@]3(NS(=O)(=O)C(c4ccccc4)=C3N)[C@H]2O[Si](C)(C)C(C)(C)C)c(=O)n(C)c1=O | > 50 | ≥ 10 | > 50 | 
7 | CCn1c(=O)c(C)cn([C@@H]2O[C@H](CO[Si](C)(C)C(C)(C)C)[C@@]3(NS(=O)(=O)C(c4ccccc4)=C3N)[C@H]2O[Si](C)(C)C(C)(C)C)c1=O | > 50 | ≥ 10 | > 50 | 
